{
  "source": "ChEMBL document CHEMBL1143542",
  "about": "“Structure-activity relationships of bivalent aminoglycosides and evaluation of their microbiological activities” (2005)",
  "key": {"Pseudomonas aeruginosa [1]": {"tested_on": "Pseudomonas aeruginosa", "assay": "(§1) Susceptibility testing against Pseudomonas aeruginosa PAE_NUH02; R=Resistant", "assay_type": "functional, organism-based", "summary_of_the_method": "(§2)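 Disk diffusion susceptibility profiling of P. aeruginosa reference and clinical isolates against empirically used antipseudomonal antibiotics. Each isolate was categorised as susceptible, intermediate or resistant.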"}, "Pseudomonas aeruginosa [2]": {"tested_on": "Pseudomonas aeruginosa", "assay": "Susceptibility testing against Pseudomonas aeruginosa PAE_NUH20; R=Resistant", "assay_type": "functional, organism-based", "summary_of_the_method": "as §2"}, "Pseudomonas aeruginosa [3]": {"tested_on": "Pseudomonas aeruginosa", "assay": "Susceptibility testing against Pseudomonas aeruginosa PAE_NUH24; R=Resistant", "assay_type": "functional, organism-based", "summary_of_the_method": "as §2"}, "Pseudomonas aeruginosa [4]": {"tested_on": "Pseudomonas aeruginosa", "assay": "(§3) Susceptibility testing against Pseudomonas aeruginosa PAE_NUH05; R=Resistant", "assay_type": "functional, organism-based", "summary_of_the_method": "as §2"}, "Pseudomonas aeruginosa [5]": {"tested_on": "Pseudomonas aeruginosa", "assay": "Susceptibility testing against Pseudomonas aeruginosa PAE_NUH25; R=Resistant", "assay_type": "functional, organism-based", "summary_of_the_method": "as §2"}, "Pseudomonas aeruginosa [6]": {"tested_on": "Pseudomonas aeruginosa", "assay": "(§4) Susceptibility testing against Pseudomonas aeruginosa PAE_NUH03; R=Resistant", "assay_type": "functional, organism-based", "summary_of_the_method": "as §2"}, "Pseudomonas aeruginosa [7]": {"tested_on": "Pseudomonas aeruginosa", "assay": "Susceptibility testing against Pseudomonas aeruginosa PAE_NUH22; R=Resistant", "assay_type": "functional, organism-based", "summary_of_the_method": "as §2"}, "Pseudomonas aeruginosa [8]": {"tested_on": "Pseudomonas aeruginosa", "assay": "Susceptibility testing against Pseudomonas aeruginosa PAE_NUH19; R=Resistant", "assay_type": "functional, organism-based", "summary_of_the_method": "as §2"}, "Pseudomonas aeruginosa [9]": {"tested_on": "Pseudomonas aeruginosa", "assay": "Susceptibility testing against Pseudomonas aeruginosa PAE_NUH07; R=Resistant", "assay_type": "functional, organism-based", "summary_of_the_method": "as §2"}, "Pseudomonas aeruginosa [10]": {"tested_on": "Pseudomonas aeruginosa", "assay": "(§5) Susceptibility testing against Pseudomonas aeruginosa PAE_NUH01; R=Resistant", "assay_type": "functional, organism-based", "summary_of_the_method": "as §2"}, "Pseudomonas aeruginosa [11]": {"tested_on": "Pseudomonas aeruginosa", "assay": "(§6) Susceptibility testing against Pseudomonas aeruginosa PAE_NUH04; R=Resistant", "assay_type": "functional, organism-based", "summary_of_the_method": "as §2"}, "Pseudomonas aeruginosa [12]": {"tested_on": "Pseudomonas aeruginosa", "assay": "Susceptibility testing against Pseudomonas aeruginosa PAE_NUH18; R=Resistant", "assay_type": "functional, organism-based", "summary_of_the_method": "as §2"}, "Pseudomonas aeruginosa [13]": {"tested_on": "Pseudomonas aeruginosa", "assay": "Susceptibility testing against Pseudomonas aeruginosa PAE_NUH17; R=Resistant", "assay_type": "functional, organism-based", "summary_of_the_method": "as §2"}, "Pseudomonas aeruginosa [14]": {"tested_on": "Pseudomonas aeruginosa", "assay": "Susceptibility testing against Pseudomonas aeruginosa ATCC 27853; S=Susceptible", "assay_type": "functional, organism-based", "summary_of_the_method": "(§7)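 Disk diffusion susceptibility profiling against a panel of empirically used antipseudomonal antibiotics. Each strain was categorised as susceptible (S) or intermediate (I).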"}, "Pseudomonas aeruginosa [15]": {"tested_on": "Pseudomonas aeruginosa", "assay": "Susceptibility testing against Pseudomonas aeruginosa PAE_NUH21; I=Intermediate", "assay_type": "functional, organism-based", "summary_of_the_method": "as §7"}, "Pseudomonas aeruginosa [16]": {"tested_on": "Pseudomonas aeruginosa", "assay": "(§8) Susceptibility testing against Pseudomonas aeruginosa PAE_NUH06; R=Resistant", "assay_type": "functional, organism-based", "summary_of_the_method": "as §2"}, "Pseudomonas aeruginosa [17]": {"tested_on": "Pseudomonas aeruginosa", "assay": "(§9) Susceptibility testing against Pseudomonas aeruginosa PAE_NUH23; R=Resistant", "assay_type": "functional, organism-based", "summary_of_the_method": "as §2"}, "Pseudomonas aeruginosa [18]": {"tested_on": "Pseudomonas aeruginosa", "assay": "as §9", "assay_type": "functional"}, "Pseudomonas aeruginosa [19]": {"tested_on": "Pseudomonas aeruginosa", "assay": "as §3", "assay_type": "functional"}, "Pseudomonas aeruginosa [20]": {"tested_on": "Pseudomonas aeruginosa", "assay": "Susceptibility testing against Pseudomonas aeruginosa PAE_NUH21; S=Susceptible", "assay_type": "functional"}, "Staphylococcus aureus [21]": {"tested_on": "Staphylococcus aureus", "assay": "In vitro minimum inhibitory concentration against Staphylococcus aureus ATCC 29213; Range is 0.12-1", "assay_type": "functional"}, "Pseudomonas aeruginosa [22]": {"tested_on": "Pseudomonas aeruginosa", "assay": "Susceptibility testing against Pseudomonas aeruginosa PAE_NUH24; S=Susceptible", "assay_type": "functional"}, "Enterococcus faecalis": {"tested_on": "Enterococcus faecalis", "assay": "In vitro minimum inhibitory concentration against Enterococcus faecalis 29212; range is 8-32 ug/ml", "assay_type": "functional", "summary_of_the_method": "(§10)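 Broth microdilution following CLSI M100-S12. Stocks were 10 mg/mL in water, diluted in Mueller–Hinton broth to a top level of 128, then serially 2-fold in plates. Bacteria in cation-adjusted Mueller–Hinton broth were mixed 1:1 with drug and incubated 16–20 h at 35 °C. MIC was the lowest concentration with no visible growth. Run in duplicate with no-antibiotic and no-inoculum (sterility) controls.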"}, "Pseudomonas aeruginosa [23]": {"tested_on": "Pseudomonas aeruginosa", "assay": "as §6", "assay_type": "functional"}, "Escherichia coli": {"tested_on": "Escherichia coli", "assay": "In vitro minimum inhibitory concentration against Escherichia coli ATCC 25922; Range is 0.25-1", "assay_type": "functional"}, "Pseudomonas aeruginosa [24]": {"tested_on": "Pseudomonas aeruginosa", "assay": "Minimum inhibitory concentration against Pseudomonas aeruginosa ATCC 27853; Range is 0.25-1", "assay_type": "functional"}, "Pseudomonas aeruginosa [25]": {"tested_on": "Pseudomonas aeruginosa", "assay": "Minimum inhibitory concentration against Pseudomonas aeruginosa PAO-1; Range is 0.25-1", "assay_type": "functional"}, "Pseudomonas aeruginosa [26]": {"tested_on": "Pseudomonas aeruginosa", "assay": "Susceptibility testing against Pseudomonas aeruginosa PAE_NUH17; S=Susceptible", "assay_type": "functional"}, "Pseudomonas aeruginosa [27]": {"tested_on": "Pseudomonas aeruginosa", "assay": "as §5", "assay_type": "functional"}, "Pseudomonas aeruginosa [28]": {"tested_on": "Pseudomonas aeruginosa", "assay": "as §4", "assay_type": "functional"}, "Pseudomonas aeruginosa [29]": {"tested_on": "Pseudomonas aeruginosa", "assay": "Susceptibility testing against Pseudomonas aeruginosa PAE_NUH07; S=Susceptible", "assay_type": "functional", "summary_of_the_method": "as §7"}, "Pseudomonas aeruginosa [30]": {"tested_on": "Pseudomonas aeruginosa", "assay": "Susceptibility testing against Pseudomonas aeruginosa PAE_NUH20; S=Susceptible", "assay_type": "functional"}, "Pseudomonas aeruginosa [31]": {"tested_on": "Pseudomonas aeruginosa", "assay": "as §8", "assay_type": "functional"}, "Pseudomonas aeruginosa [32]": {"tested_on": "Pseudomonas aeruginosa", "assay": "Minimum inhibitory concentration against Pseudomonas aeruginosa ATCC 27853", "assay_type": "functional", "summary_of_the_method": "as §10"}, "Pseudomonas aeruginosa [33]": {"tested_on": "Pseudomonas aeruginosa", "assay": "Susceptibility testing against Pseudomonas aeruginosa PAE_NUH22; S=Susceptible", "assay_type": "functional"}, "Staphylococcus aureus [34]": {"tested_on": "Staphylococcus aureus", "assay": "In vitro minimum inhibitory concentration against Staphylococcus aureus MRSA 3359", "assay_type": "functional", "summary_of_the_method": "as §10"}, "Pseudomonas aeruginosa [35]": {"tested_on": "Pseudomonas aeruginosa", "assay": "Susceptibility testing against Pseudomonas aeruginosa PAE_NUH18; S=Susceptible", "assay_type": "functional"}, "Pseudomonas aeruginosa [36]": {"tested_on": "Pseudomonas aeruginosa", "assay": "as §1", "assay_type": "functional"}, "Pseudomonas aeruginosa [37]": {"tested_on": "Pseudomonas aeruginosa", "assay": "Susceptibility testing against Pseudomonas aeruginosa PAE_NUH19; S=Susceptible", "assay_type": "functional"}, "Pseudomonas aeruginosa [38]": {"tested_on": "Pseudomonas aeruginosa", "assay": "Susceptibility testing against Pseudomonas aeruginosa PAE_NUH25; S=Susceptible", "assay_type": "functional"}},
  "data": [
    {"smiles": "CN(C)[C@@H]1C(O)=C(C(N)=O)C(=O)[C@@]2(O)C(O)=C3C(=O)c4c(O)cccc4[C@@](C)(O)[C@H]3C[C@@H]12", "values": [
      {"measurement": "Activity", "setting": "Pseudomonas aeruginosa [1]", "value": "Resistant"},
      {"measurement": "Activity", "setting": "Pseudomonas aeruginosa [2]", "value": "Resistant"},
      {"measurement": "Activity", "setting": "Pseudomonas aeruginosa [3]", "value": "Resistant"},
      {"measurement": "Activity", "setting": "Pseudomonas aeruginosa [4]", "value": "Resistant"},
      {"measurement": "Activity", "setting": "Pseudomonas aeruginosa [5]", "value": "Resistant"},
      {"measurement": "Activity", "setting": "Pseudomonas aeruginosa [6]", "value": "Resistant"},
      {"measurement": "Activity", "setting": "Pseudomonas aeruginosa [7]", "value": "Resistant"},
      {"measurement": "Activity", "setting": "Pseudomonas aeruginosa [8]", "value": "Resistant"},
      {"measurement": "Activity", "setting": "Pseudomonas aeruginosa [9]", "value": "Resistant"},
      {"measurement": "Activity", "setting": "Pseudomonas aeruginosa [10]", "value": "Resistant"},
      {"measurement": "Activity", "setting": "Pseudomonas aeruginosa [11]", "value": "Resistant"},
      {"measurement": "Activity", "setting": "Pseudomonas aeruginosa [12]", "value": "Resistant"},
      {"measurement": "Activity", "setting": "Pseudomonas aeruginosa [13]", "value": "Resistant"},
      {"measurement": "Activity", "setting": "Pseudomonas aeruginosa [14]", "value": "Susceptible"},
      {"measurement": "Activity", "setting": "Pseudomonas aeruginosa [15]", "value": "Partial resistance"},
      {"measurement": "Activity", "setting": "Pseudomonas aeruginosa [16]", "value": "Resistant"},
      {"measurement": "Activity", "setting": "Pseudomonas aeruginosa [17]", "value": "Resistant"}
    ]},
    {"smiles": "NC[C@H]1O[C@H](O[C@H]2[C@H](O)[C@@H](O[C@H]3O[C@H](CO)[C@@H](O)[C@H](N)[C@H]3O)[C@H](N)C[C@@H]2N)[C@H](N)C[C@@H]1O", "note": "[TOBRAMYCIN]", "values": [
      {"measurement": "MIC", "setting": "Pseudomonas aeruginosa [18]", "value": "> 32", "unit": "µg/mL"},
      {"measurement": "MIC", "setting": "Pseudomonas aeruginosa [19]", "value": 100, "unit": "µg/mL"},
      {"measurement": "MIC", "setting": "Pseudomonas aeruginosa [20]", "value": 1, "unit": "µg/mL"},
      {"measurement": "MIC", "setting": "Staphylococcus aureus [21]", "value": 1, "unit": "µg/mL"},
      {"measurement": "MIC", "setting": "Pseudomonas aeruginosa [22]", "value": 1, "unit": "µg/mL"},
      {"measurement": "MIC", "setting": "Enterococcus faecalis", "value": 32, "unit": "µg/mL"},
      {"measurement": "MIC", "setting": "Pseudomonas aeruginosa [23]", "value": 100, "unit": "µg/mL"},
      {"measurement": "MIC", "setting": "Escherichia coli", "value": 1, "unit": "µg/mL"},
      {"measurement": "MIC", "setting": "Pseudomonas aeruginosa [24]", "value": 1, "unit": "µg/mL"},
      {"measurement": "MIC", "setting": "Pseudomonas aeruginosa [25]", "value": 1, "unit": "µg/mL"},
      {"measurement": "MIC", "setting": "Pseudomonas aeruginosa [26]", "value": 1, "unit": "µg/mL"},
      {"measurement": "MIC", "setting": "Pseudomonas aeruginosa [27]", "value": "> 200", "unit": "µg/mL"},
      {"measurement": "MIC", "setting": "Pseudomonas aeruginosa [28]", "value": 50, "unit": "µg/mL"},
      {"measurement": "MIC", "setting": "Pseudomonas aeruginosa [29]", "value": 6.3, "unit": "µg/mL"},
      {"measurement": "MIC", "setting": "Pseudomonas aeruginosa [30]", "value": 2, "unit": "µg/mL"},
      {"measurement": "MIC", "setting": "Pseudomonas aeruginosa [31]", "value": 100, "unit": "µg/mL"},
      {"measurement": "MIC", "setting": "Pseudomonas aeruginosa [32]", "value": 1, "unit": "µg/mL"},
      {"measurement": "MIC", "setting": "Pseudomonas aeruginosa [33]", "value": 0.25, "unit": "µg/mL"},
      {"measurement": "MIC", "setting": "Staphylococcus aureus [34]", "value": "> 64", "unit": "µg/mL"},
      {"measurement": "MIC", "setting": "Pseudomonas aeruginosa [35]", "value": 0.5, "unit": "µg/mL"},
      {"measurement": "MIC", "setting": "Pseudomonas aeruginosa [36]", "value": 50, "unit": "µg/mL"},
      {"measurement": "MIC", "setting": "Pseudomonas aeruginosa [37]", "value": 0.5, "unit": "µg/mL"},
      {"measurement": "MIC", "setting": "Pseudomonas aeruginosa [38]", "value": 0.5, "unit": "µg/mL"}
    ]}
  ]
}
